What was measured:
[1] = MTT cytotoxicity assay, WISH cell line; format: cell-based; settings: human, WISH cells (human amnion)
Procedure, shortened: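 WISH cells (ATCC via VACSERA) grown in RPMI-1640 with 10% fetal bovine serum at 37 °C, 5% CO2. Seeded at 1.0 × 10^4 cells/well for 48 h, then treated 24 h with a range of concentrations. MTT (5 mg/mL stock) added for 4 h, formazan dissolved in DMSO, A570 read. Viability given as % of untreated cells. IC50 in μg/mL is the concentration giving 50% inhibition versus untreated cells. Doxorubicin reference.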

[2] = Antioxidant activity screening by ABTS method; settings: ABTS radical scavenging, 6 min incubation, absorbance at 734 nm
Procedure, shortened: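 ABTS radical made from 7 mM ABTS plus 140 mM […], left in the dark at room temperature for 16 h, then diluted 1:44 (v/v) in water. Equal volumes of radical solution and sample mixed in microplate and held 6 min at room temperature. Absorbance read at 734 nm against 100% methanol. Percent inhibition calculated by formula; L-ascorbic acid as reference.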

Structure (SMILES)	IC50 at 24 h [1]	ABTS Inhibition % [2]
COc1cccc2c1C(=O)c1c(O)c3c(c(O)c1C2=O)C[C@@](O)(C(=O)CO)C[C@@H]3O[C@H]1C[C@H](N)[C@H](O)[C@H](C)O1 [DOX, doxorubicin]	3.18 ± 0.2 µM	
O=C1O[C@H]([C@@H](O)CO)C(O)=C1O [L-Ascorbic acid]		88.8%
